Laboratory results from ChEMBL document CHEMBL2331432, “Synthesis and dual biological effects of hydroxycinnamoyl phenylalanyl/prolyl hydroxamic acid derivatives as tyrosinase inhibitor and antioxidant” (Bioorg Med Chem Lett, 2013).
Activity calls are given as the source filed them. The rule behind the calls is not given here.

Columns and labels:
[1] = tested on: Radical scavenging activity; assay: Antioxidant activity assessed as DPPH radical scavenging activity by UV/Visible spectrophotometry; type: functional
In short: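 DPPH in methanol; antioxidant:DPPH molar ratio 0.25 for caffeic/dihydrocaffeic acids and their conjugates, 0.50 for p-coumaric, ferulic, sinapic acids and their conjugates. 10 min at 25 °C, absorbance at 516 nm. %RSA = (1−A/B)×100, B = methanol in place of sample. Triplicate, mean with standard error.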

[2] = molecular target: T1, Tyrosinase (Agaricus bisporus) (UniProt O42713); assay: Inhibition of mushroom tyrosinase using L-DOPA substrate at 50 to 100 uM incubated for 10 mins
T1 sequence (whole entry): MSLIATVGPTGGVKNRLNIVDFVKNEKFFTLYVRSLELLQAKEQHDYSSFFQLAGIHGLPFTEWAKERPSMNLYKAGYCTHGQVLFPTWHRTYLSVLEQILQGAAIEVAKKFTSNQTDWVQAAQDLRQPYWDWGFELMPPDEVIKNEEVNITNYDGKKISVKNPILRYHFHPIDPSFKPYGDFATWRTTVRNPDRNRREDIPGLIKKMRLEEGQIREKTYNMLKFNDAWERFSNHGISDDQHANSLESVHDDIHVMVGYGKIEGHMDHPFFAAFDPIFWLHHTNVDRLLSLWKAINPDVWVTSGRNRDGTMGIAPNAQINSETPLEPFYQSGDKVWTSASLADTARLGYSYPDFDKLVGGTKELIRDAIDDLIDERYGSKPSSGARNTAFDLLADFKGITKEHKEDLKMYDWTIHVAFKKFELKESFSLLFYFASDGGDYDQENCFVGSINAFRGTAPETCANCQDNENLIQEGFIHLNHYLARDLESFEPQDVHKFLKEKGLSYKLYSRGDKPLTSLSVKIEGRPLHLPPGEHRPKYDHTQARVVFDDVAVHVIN
In short: (§1)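 Mushroom tyrosinase (25 µL of 100 µg/mL aqueous solution) added to 0.1 M phosphate buffer pH 6.8, 2.5 mM L-DOPA (stock), water and inhibitor in DMSO. Incubated 25 °C for 10 min, absorbance at 475 nm. %inhibition = (1−A/B)×100 against a DMSO-only reference. Single-point tests at 50 or 100 µM; kojic acid as reference. Triplicate, mean with standard error.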

[3] = Antioxidant activity assessed as inhibition of lipid peroxidation after 48 hrs by ferric thiocyanate assay; type: functional
In short: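 Lipid peroxidation run in an emulsified system with antioxidant at 90 µM final, 50 °C in the dark for 48 h. Ferric thiocyanate read-out: absorbance at 500 nm 3 min after colour development. Trolox as positive control. Triplicate, mean with standard error.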

[4] = molecular target: T1, Tyrosinase (Agaricus bisporus); assay: Inhibition of mushroom tyrosinase using L-DOPA substrate at 100 uM incubated for 10 mins; in short: as §1
Mel-Ab = assay: (§2) Inhibition of TPA-stimulated melanogenesis in mouse Mel-Ab cells at 100 uM after 4 days; type: functional
[5] = Toxicity against mouse Mel-Ab cells at 100 uM by CCK-8 assay
[6] = as §2; type: functional; settings: 96 h
Tyrosinase = molecular target: T2, Tyrosinase (Agaricus bisporus, UniProt O42713); assay: Inhibition of mushroom tyrosinase using L-DOPA substrate incubated for 10 mins
T2 sequence (O42713 whole entry): T1 sequence (whole entry)

Compound	Activity [1]	inhibition [2]	inhibition [3]	Activity [5]	further results
COc1cc(/C=C/C(=O)O)ccc1O	Active	inactive	–	–	–
O=C(O)CCc1ccc(O)c(O)c1	–	–	inactive	–	–
COc1cc(/C=C/C(=O)O)cc(OC)c1O	–	inactive	–	–	–
CC(=O)N1CCCC1C(=O)NO (centres undefined)	–	–	–	–	inhibition [4]: 5%
CC(=O)NC(Cc1ccccc1)C(=O)NO (centres undefined)	–	–	–	–	inhibition [4]: 6%
COc1cc(/C=C/C(=O)NC(Cc2ccccc2)C(=O)NO)ccc1O (centres undefined)	Active	inactive	Active	Non-toxic	inhibition (Mel-Ab): inactive
O=C(CCc1ccc(O)c(O)c1)NC(Cc1ccccc1)C(=O)NO (centres undefined)	–	inactive	inactive	–	–
OC[C@H]1O[C@@H](Oc2ccc(O)cc2)[C@H](O)[C@@H](O)[C@@H]1O	–	–	–	–	inhibition (Mel-Ab): Active
O=C(/C=C/c1ccc(O)cc1)NC(Cc1ccccc1)C(=O)NO (centres undefined)	inactive	Active	inactive	–	–
O=C(NO)C1CCCN1C(=O)/C=C/c1ccc(O)c(O)c1 (centres undefined)	Active	Active	Active	Non-toxic	inhibition at 100 µM [6]: 30%
COc1cc(/C=C/C(=O)N2CCCC2C(=O)NO)cc(OC)c1O (centres undefined)	Active	inactive	Active	Non-toxic	inhibition at 100 µM [6]: 30%
O=C(NO)C1CCCN1C(=O)/C=C/c1ccc(O)cc1 (centres undefined)	inactive	Active	inactive	–	–
COc1cc(/C=C/C(=O)N2CCCC2C(=O)NO)ccc1O (centres undefined)	Active	inactive	Active	Non-toxic	–
O=C(/C=C/c1ccc(O)c(O)c1)NC(Cc1ccccc1)C(=O)NO (centres undefined)	–	Active	Active	Non-toxic	inhibition (Mel-Ab): Active; IC50 (Tyrosinase): 4.9 µM
O=C(O)/C=C/c1ccc(O)c(O)c1 [CAFFEIC ACID]	–	–	–	Toxic	–
NC(=O)C(Cc1ccccc1)NC(=O)OCc1cc(=O)c(O)co1 (centres undefined)	–	–	–	–	IC50 (Tyrosinase): 4.2 µM
O=C(O)/C=C/c1ccc(O)cc1	inactive	–	inactive	–	–
COc1cc(/C=C/C(=O)NC(Cc2ccccc2)C(=O)NO)cc(OC)c1O (centres undefined)	–	inactive	Active	Non-toxic	inhibition at 100 µM [6]: 30%
O=C(NO)C1CCCN1C(=O)CCc1ccc(O)c(O)c1 (centres undefined)	–	inactive	inactive	–	–
